From ChEMBL document CHEMBL1137764, “Design, synthesis, antibacterial activity and physicochemical parameters of novel N-4-piperazinyl derivatives of norfloxacin” (Bioorg Med Chem, 2009)
In brackets after ≈: the same amount, converted by molar mass.

How the values were obtained:
[1] = test system: Escherichia coli; assay: Antimicrobial activity against Escherichia coli at 512 ug/ml after 24 hrs by agar diffusion technique; format: functional; details: read-out: DIZ
How it was run: (§1)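 Strains came from a university microbiology department. Inocula were 10⁶ CFU/mL. Mueller-Hinton agar was seeded with culture, poured 3–4 mm thick, and 10 mm cups were bored. Compounds were dissolved in DMF (10 mg/mL stock), diluted, and the solution was placed in the cups. Plates were incubated at 37 °C overnight. Inhibition zone diameter (mm) was read at 24 h.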

[2] = test system: Staphylococcus aureus; assay: Antimicrobial activity against Staphylococcus aureus at 4 ug/ml after 24 hrs by agar diffusion technique; format: functional; details: read-out: DIZ; how it was run: as §1
[3] = test system: Staphylococcus aureus; assay: Antimicrobial activity against Staphylococcus aureus at 512 ug/ml after 24 hrs by agar diffusion technique; format: functional; details: read-out: DIZ; how it was run: as §1
[4] = test system: Klebsiella pneumoniae; assay: Antimicrobial activity against Klebsiella pneumoniae at 16 ug/ml after 24 hrs by agar diffusion technique; format: functional; details: read-out: DIZ; how it was run: as §1
[5] = test system: Klebsiella pneumoniae; assay: Antimicrobial activity against Klebsiella pneumoniae after 24 hrs by agar diffusion technique; format: functional; details: for MIC: Klebsiella pneumoniae, 24 h
How it was run: (§2)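 Agar cup diffusion on Mueller-Hinton agar seeded from 10⁶ CFU/mL suspensions, with 10 mm cups in a 3–4 mm layer. Compounds were in DMF (10 mg/mL stock) at several concentrations. Plates were incubated at 37 °C and zones measured after 24 h. MIC was taken as the intercept of the plot of log concentration against inhibition zone diameter.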

[6] = test system: Pseudomonas aeruginosa; assay: Antimicrobial activity against Pseudomonas aeruginosa at 512 ug/ml after 24 hrs by agar diffusion technique; format: functional; details: read-out: DIZ; how it was run: as §1
[7] = test system: Klebsiella pneumoniae; assay: Antimicrobial activity against Klebsiella pneumoniae at 128 ug/ml after 24 hrs by agar diffusion technique; format: functional; details: read-out: DIZ; how it was run: as §1
[8] = test system: Escherichia coli; assay: Antimicrobial activity against Escherichia coli at 64 ug/ml after 24 hrs by agar diffusion technique; format: functional; details: read-out: DIZ; how it was run: as §1
[9] = test system: Pseudomonas aeruginosa; assay: Antimicrobial activity against Pseudomonas aeruginosa at 64 ug/ml after 24 hrs by agar diffusion technique; format: functional; details: read-out: DIZ; how it was run: as §1
[10] = test system: Staphylococcus aureus; assay: Antimicrobial activity against Staphylococcus aureus at 16 ug/ml after 24 hrs by agar diffusion technique; format: functional; details: read-out: DIZ; how it was run: as §1
[11] = test system: Escherichia coli; assay: Antimicrobial activity against Escherichia coli after 24 hrs by agar diffusion technique; format: functional; details: for MIC: Escherichia coli, 24 h; how it was run: as §2
[12] = test system: Klebsiella pneumoniae; assay: Antimicrobial activity against Klebsiella pneumoniae at 4 ug/ml after 24 hrs by agar diffusion technique; format: functional; details: read-out: DIZ; how it was run: as §1
[13] = test system: Escherichia coli; assay: Antimicrobial activity against Escherichia coli at 4 ug/ml after 24 hrs by agar diffusion technique; format: functional; details: read-out: DIZ; how it was run: as §1
[14] = test system: Klebsiella pneumoniae; assay: Antimicrobial activity against Klebsiella pneumoniae at 64 ug/ml after 24 hrs by agar diffusion technique; format: functional; details: read-out: DIZ; how it was run: as §1
[15] = test system: Staphylococcus aureus; assay: Antimicrobial activity against Staphylococcus aureus at 64 ug/ml after 24 hrs by agar diffusion technique; format: functional; details: read-out: DIZ; how it was run: as §1
[16] = test system: Pseudomonas aeruginosa; assay: Antimicrobial activity against Pseudomonas aeruginosa after 24 hrs by agar diffusion technique; format: functional; details: for MIC: Pseudomonas aeruginosa, 24 h; how it was run: as §2
[17] = test system: Pseudomonas aeruginosa; assay: Antimicrobial activity against Pseudomonas aeruginosa at 128 ug/ml after 24 hrs by agar diffusion technique; format: functional; details: read-out: DIZ; how it was run: as §1
[18] = test system: Staphylococcus aureus; assay: Antimicrobial activity against Staphylococcus aureus after 24 hrs by agar diffusion technique; format: functional; details: for MIC: Staphylococcus aureus, 24 h; how it was run: as §2
[19] = test system: Pseudomonas aeruginosa; assay: Antimicrobial activity against Pseudomonas aeruginosa at 16 ug/ml after 24 hrs by agar diffusion technique; format: functional; details: read-out: DIZ; how it was run: as §1
[20] = test system: Staphylococcus aureus; assay: Antimicrobial activity against Staphylococcus aureus at 128 ug/ml after 24 hrs by agar diffusion technique; format: functional; details: read-out: DIZ; how it was run: as §1
[21] = test system: Pseudomonas aeruginosa; assay: Antimicrobial activity against Pseudomonas aeruginosa at 4 ug/ml after 24 hrs by agar diffusion technique; format: functional; details: read-out: DIZ; how it was run: as §1
[22] = test system: Escherichia coli; assay: Antimicrobial activity against Escherichia coli at 128 ug/ml after 24 hrs by agar diffusion technique; format: functional; details: read-out: DIZ; how it was run: as §1
[23] = test system: Klebsiella pneumoniae; assay: Antimicrobial activity against Klebsiella pneumoniae at 512 ug/ml after 24 hrs by agar diffusion technique; format: functional; details: read-out: DIZ; how it was run: as §1
[24] = test system: Escherichia coli; assay: Antimicrobial activity against Escherichia coli at 16 ug/ml after 24 hrs by agar diffusion technique; format: functional; details: read-out: DIZ; how it was run: as §1
[25] = Octanol-phosphate buffer partition coefficient, log D at pH 7.4 by spectrophotometry; format: physicochemical
How it was run: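 Shake-flask method. A 0.2 mg/mL stock was diluted into pH 7.4 phosphate buffer and mixed with an equal volume of n-octanol, phases mutually presaturated and protected from light. Samples were vortexed 3 min, then shaken 5 h at 25 °C. Both phases were assayed by UV at 270–280 nm. D is the molar concentration ratio, octanol to aqueous.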

| Structure (SMILES) | zone of inhibition at 512 µg/mL [1] [mm] | zone of inhibition at 4 µg/mL [2] [mm] | zone of inhibition at 512 µg/mL [3] [mm] | zone of inhibition at 16 µg/mL [4] [mm] | logMIC [5] | MIC [5] [µg/mL] | zone of inhibition at 512 µg/mL [6] [mm] | zone of inhibition at 128 µg/mL [7] [mm] | zone of inhibition at 64 µg/mL [8] [mm] | zone of inhibition at 64 µg/mL [9] [mm] | zone of inhibition at 16 µg/mL [10] [mm] | logMIC [11] | MIC [11] [µg/mL] | zone of inhibition at 4 µg/mL [12] [mm] | zone of inhibition at 4 µg/mL [13] [mm] | zone of inhibition at 64 µg/mL [14] [mm] | zone of inhibition at 64 µg/mL [15] [mm] | logMIC [16] | MIC [16] [µg/mL] | zone of inhibition at 128 µg/mL [17] [mm] | also measured |
| --- | --- | --- | --- | --- | --- | --- | --- | --- | --- | --- | --- | --- | --- | --- | --- | --- | --- | --- | --- | --- | --- |
| CCn1cc(C(=O)O)c(=O)c2cc(F)c(N3CCN(C4CCCC4)CC3)cc21 | 8 | 0 | 15 | 0 | 1.11 | 13 (≈ 33.6 µM) | 0 | 3 | 0 | 0 | 0 | 1.81 | 64 (≈ 165 µM) | 0 | 0 | 2 | 4 | 2.71 | > 512 | 0 | logMIC [18]: 1.04; MIC [18]: 11 µg/mL (≈ 28.4 µM); zone of inhibition at 16 µg/mL [19]: 0 mm; zone of inhibition at 128 µg/mL [20]: 7 mm; zone of inhibition at 4 µg/mL [21]: 0 mm; zone of inhibition at 128 µg/mL [22]: 3 mm; zone of inhibition at 512 µg/mL [23]: 8 mm; zone of inhibition at 16 µg/mL [24]: 0 mm |
| CCn1cc(C(=O)O)c(=O)c2cc(F)c(N3CCN(CN4CCOCC4)CC3)cc21 | 30 | 5 | 10 | 0 | 2.11 | 128 (≈ 306 µM) | 15 | 0 | 0 | 3 | 7 | 2.11 | 128 (≈ 306 µM) | 0 | 0 | 0 | 7 | 1.2 | 16 (≈ 38.2 µM) | 3 | logD [25]: -0.043; logMIC [18]: 0; MIC [18]: < 1 µg/mL; zone of inhibition at 16 µg/mL [19]: 0 mm; zone of inhibition at 128 µg/mL [20]: 8 mm; zone of inhibition at 4 µg/mL [21]: 0 mm; zone of inhibition at 128 µg/mL [22]: 0 mm; zone of inhibition at 512 µg/mL [23]: 20 mm; zone of inhibition at 16 µg/mL [24]: 0 mm |
| CCn1cc(C(=O)O)c(=O)c2cc(F)c(N3CCN(CN4C(=O)CCC4=O)CC3)cc21 | 5 | 0 | 22 | 15 | 2.11 | 128 (≈ 297 µM) | 27 | 22 | 0 | 13 | 4 | 0 | < 1 | 8 | 0 | 20 | 12 | 0.7 | 5 (≈ 11.6 µM) | 15 | logD [25]: -0.8; logMIC [18]: 0.6; MIC [18]: 4 µg/mL (≈ 9.29 µM); zone of inhibition at 16 µg/mL [19]: 9 mm; zone of inhibition at 128 µg/mL [20]: 13 mm; zone of inhibition at 4 µg/mL [21]: 0 mm; zone of inhibition at 128 µg/mL [22]: 0 mm; zone of inhibition at 512 µg/mL [23]: 31 mm; zone of inhibition at 16 µg/mL [24]: 0 mm |
| CCn1cc(C(=O)O)c(=O)c2cc(F)c(N3CCN(CN4C(=O)c5ccccc5C4=O)CC3)cc21 | 9 | 0 | 0 | 0 | 0.95 | 9 (≈ 18.8 µM) | 12 | 8 | 0 | 0 | 0 | 2.11 | 128 (≈ 268 µM) | 0 | 0 | 4 | 0 | 1.81 | 64 (≈ 134 µM) | 10 | logMIC [18]: 2.71; MIC [18]: > 512 µg/mL; zone of inhibition at 16 µg/mL [19]: 0 mm; zone of inhibition at 128 µg/mL [20]: 0 mm; zone of inhibition at 4 µg/mL [21]: 0 mm; zone of inhibition at 128 µg/mL [22]: 0 mm; zone of inhibition at 512 µg/mL [23]: 10 mm; zone of inhibition at 16 µg/mL [24]: 0 mm |
